Test [1] deals with T1, Interstitial collagenase (Homo sapiens, UniProt P03956).
T1 sequence (P03956 whole entry): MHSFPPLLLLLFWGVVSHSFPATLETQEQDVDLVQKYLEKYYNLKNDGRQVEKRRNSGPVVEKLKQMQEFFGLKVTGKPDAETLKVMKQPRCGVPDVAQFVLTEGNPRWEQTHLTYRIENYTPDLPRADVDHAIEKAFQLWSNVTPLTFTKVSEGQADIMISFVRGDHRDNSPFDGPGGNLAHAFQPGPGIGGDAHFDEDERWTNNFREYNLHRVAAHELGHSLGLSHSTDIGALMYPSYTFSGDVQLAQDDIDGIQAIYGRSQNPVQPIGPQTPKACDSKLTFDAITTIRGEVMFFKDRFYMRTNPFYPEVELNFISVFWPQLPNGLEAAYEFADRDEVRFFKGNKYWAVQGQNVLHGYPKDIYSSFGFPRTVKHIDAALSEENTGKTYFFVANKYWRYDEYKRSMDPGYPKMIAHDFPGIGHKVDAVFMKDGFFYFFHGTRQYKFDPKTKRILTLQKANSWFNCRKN
Nature of the test: Inhibition of rat skin type I collagen degradation by purified human lung fibroblast collagenase. The essentials:
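Trypsin-activated, semipurified enzyme from WI-38 lung fibroblast culture supernatants. Compounds sonicated into MeOH and serially diluted; some runs had β-mercaptoethanol at 9.6×10^-5 M final. 3H- or 14C-acetylated collagen (100 μg/tube) added at 4 °C, then 37 °C for 1000 min. Spun 12 000 rpm, 15 min, 4 °C. Supernatant peptides counted by scintillation. Enzyme set for 70% degradation.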

In test [2] the target is T1, Interstitial collagenase. Nature of the test: Inhibition of radiolabeled rat skin type I collagen degradation by purified human lung fibroblast collagenase. Put shortly:
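Trypsin-activated, semipurified enzyme from WI-38 lung fibroblast culture supernatants. 3H- or 14C-acetylated collagen (100 μg/tube) added at 4 °C, then 37 °C for 1000 min. Spun 12 000 rpm, 15 min, 4 °C. Supernatant peptides counted by scintillation. Enzyme set for 70% degradation.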

The target in test [3] is T1, Interstitial collagenase. Nature of the test: Inhibition of rat skin type I collagen degradation by purified human lung fibroblast collagenase without beta-mercaptoethanol. Put shortly: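 β-Mercaptoethanol omitted. Enzyme was trypsin-activated, semipurified collagenase from WI-38 fibroblast culture supernatants. Compounds sonicated into MeOH, serially diluted. Collagen 3H- or 14C-acetylated, 100 μg/tube, added to tubes cooled to 4 °C. Incubated 37 °C for 1000 min, centrifuged 12 000 rpm for 15 min at 4 °C. Soluble supernatant peptides counted by liquid scintillation.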

With `CNC(=O)[C@H](Cc1ccc(OC)cc1)NC(=O)C(CC(C)C)C(C)S` (some centres undefined), at Interstitial collagenase [1], the IC50 – broadly, the concentration needed to halve the response being measured – worked out at 17 nM.
Turning to `CNC(=O)[C@H](Cc1c[nH]c2ccccc12)NC(=O)C(CC(C)C)C(S)CC(=O)OC` (stereo in doubt; 56c), half-maximal inhibition at Interstitial collagenase [1] (IC50) required 730 nM.
For `CNC(=O)[C@H](Cc1ccc(OC)cc1)NC(=O)[C@H](CC(C)C)[C@@H](S)CC(=O)NCC(N)=O`, at Interstitial collagenase [2], the IC50 was 32 nM.
Molecule `COC(=O)C[C@H](S)[C@@H](CC(C)C)C(=O)N[C@@H](Cc1ccccc1)C(N)=O` (stereo in doubt; 58cd) came in with an IC50 at Interstitial collagenase [2] of 190 nM.
Turning to `CNC(=O)[C@H](Cc1c[nH]c2ccccc12)NC(=O)[C@H](CC(C)C)[C@@H](S)CC(=O)OC`, the IC50 against Interstitial collagenase [1] is 2.5 nM; against Interstitial collagenase [3] it was 21 nM.
Take `CNC(=O)[C@@H](NC(=O)C(CC(C)C)C(S)CC(=O)OC)C(C)OCc1ccccc1` (stereo in doubt; 57ab): at Interstitial collagenase [2], the IC50 is 3 nM.
Take `CNC(=O)[C@H](Cc1ccc(OC)cc1)NC(=O)[C@H](CC(C)C)[C@@H](S)CC(=O)NC(CC(C)C)C(=O)OC(C)(C)C` (some centres undefined): the IC50 on Interstitial collagenase [2] was 980 nM.
As for `CNC(=O)[C@H](Cc1ccc(OC)cc1)NC(=O)[C@H](CC(C)C)[C@H](CC(=O)OC)SC(C)=O`, the midpoint of inhibition at Interstitial collagenase [2], the IC50, lay at 44 nM.
At Interstitial collagenase [2], `CNC(=O)[C@H](Cc1ccc(OC)cc1)NC(=O)[C@H](CC(C)C)[C@@H](S)CC(=O)OC(C)(C)C` gave an IC50 of 10 nM.
On Interstitial collagenase [2], `CNC(=O)C[C@H](S)[C@@H](CC(C)C)C(=O)N[C@@H](Cc1ccc(OC)cc1)C(=O)NC` had an IC50 of 145 nM.
In the case of `CNC(=O)[C@@H](NC(=O)C(CC(C)C)C(S)CC(=O)OC)C(C)OCc1ccccc1` (stereo in doubt; 57cd), the midpoint of inhibition against Interstitial collagenase [2], the IC50, lay at 13 nM.
Molecule `CNC(=O)[C@H](Cc1c[nH]c2ccccc12)NC(=O)C(CC(C)C)C(S)CC(=O)OC` (stereo in doubt; 56b) had an IC50 against Interstitial collagenase [1] of 810 nM.
At Interstitial collagenase [2], `CNC(=O)[C@H](Cc1ccc(OC)cc1)NC(=O)[C@H](CC(C)C)[C@@H](S)CC(=O)O` displayed an IC50 of 25 nM.
At Interstitial collagenase [2], `CNC(=O)[C@H](Cc1ccc(OC)cc1)NC(=O)[C@H](CC(C)C)[C@@H](S)CC(=O)NCC(=O)OC(C)(C)C` gave an IC50 of 280 nM.
With `CNC(=O)[C@H](Cc1ccccc1)NC(=O)[C@H](CC(C)C)[C@@H](S)CC(=O)OC`, the midpoint of inhibition on Interstitial collagenase [2], the IC50, lay at 2 nM.
On to `CNC(=O)[C@H](Cc1ccc(OC)cc1)NC(=O)[C@H](CC(C)C)[C@@H](S)CC(=O)N1CCN(C)CC1`, for which the IC50 against Interstitial collagenase [2] was 120 nM.
Take `CNC(=O)[C@H](Cc1ccc(OC)cc1)NC(=O)[C@H](CC(C)C)[C@@H](S)CC(N)=O`: at Interstitial collagenase [2], half-maximal inhibition (IC50) required 23 nM.
Same read-out and setting: under `CNC(=O)[C@H](Cc1ccc(OC)cc1)NC(=O)[C@H](CC(C)C)[C@@H](S)CC(=O)NCC(=O)O` stands 27 nM.
In the case of `CNC(=O)[C@H](Cc1c[nH]c2ccccc12)NC(=O)[C@H](CC(C)C)[C@H](CC(=O)OC)SC(C)=O`, half-maximal inhibition at Interstitial collagenase [1] (IC50) required 19 nM.
Molecule `CNC(=O)[C@H](Cc1c[nH]c2ccccc12)NC(=O)[C@@H](CC(C)C)[C@H](S)CC(=O)OC` showed an IC50 against Interstitial collagenase [1] of 12 nM.
`CNC(=O)[C@H](Cc1ccc(OC)cc1)NC(=O)[C@H](CC(C)C)[C@@H](S)CC(=O)NC(CC(C)C)C(=O)O` (some centres undefined) yielded an IC50 on Interstitial collagenase [2] of 830 nM.
In the case of `CNC(=O)[C@H](Cc1c[nH]c2ccccc12)NC(=O)[C@H](CC(C)C)[C@H](CC(=O)OC)SS[C@@H](CC(=O)OC)[C@@H](CC(C)C)C(=O)N[C@@H](Cc1c[nH]c2ccccc12)C(=O)NC`, the IC50 on Interstitial collagenase [1] was 22 nM; at Interstitial collagenase [3], 1400 nM.
